According to ChEMBL document CHEMBL1132213, “Tyrosine kinase inhibitors. 15. 4-(Phenylamino)quinazoline and 4-(phenylamino)pyrido[d]pyrimidine acrylamides as irreversible inhibitors of the ATP binding site of the epidermal growth factor receptor” (J Med Chem, 1999):
Values joined by “and” are separate entries in the source; they are usually repeats but may differ in a detail not shown here. Identical values can stand only once. Blank lines part the entries; values can stand above or below the molecule they belong to.

Experiments:
[1] = target: T1, Receptor tyrosine-protein kinase erbB-2 (Homo sapiens, UniProt P04626); experiment: Inhibition of heregulin-stimulated autophosphorylation of ERBB2 receptor kinase in MDA-MB-453 cells.; assay type: cell-based
T1 sequence (P04626 whole entry): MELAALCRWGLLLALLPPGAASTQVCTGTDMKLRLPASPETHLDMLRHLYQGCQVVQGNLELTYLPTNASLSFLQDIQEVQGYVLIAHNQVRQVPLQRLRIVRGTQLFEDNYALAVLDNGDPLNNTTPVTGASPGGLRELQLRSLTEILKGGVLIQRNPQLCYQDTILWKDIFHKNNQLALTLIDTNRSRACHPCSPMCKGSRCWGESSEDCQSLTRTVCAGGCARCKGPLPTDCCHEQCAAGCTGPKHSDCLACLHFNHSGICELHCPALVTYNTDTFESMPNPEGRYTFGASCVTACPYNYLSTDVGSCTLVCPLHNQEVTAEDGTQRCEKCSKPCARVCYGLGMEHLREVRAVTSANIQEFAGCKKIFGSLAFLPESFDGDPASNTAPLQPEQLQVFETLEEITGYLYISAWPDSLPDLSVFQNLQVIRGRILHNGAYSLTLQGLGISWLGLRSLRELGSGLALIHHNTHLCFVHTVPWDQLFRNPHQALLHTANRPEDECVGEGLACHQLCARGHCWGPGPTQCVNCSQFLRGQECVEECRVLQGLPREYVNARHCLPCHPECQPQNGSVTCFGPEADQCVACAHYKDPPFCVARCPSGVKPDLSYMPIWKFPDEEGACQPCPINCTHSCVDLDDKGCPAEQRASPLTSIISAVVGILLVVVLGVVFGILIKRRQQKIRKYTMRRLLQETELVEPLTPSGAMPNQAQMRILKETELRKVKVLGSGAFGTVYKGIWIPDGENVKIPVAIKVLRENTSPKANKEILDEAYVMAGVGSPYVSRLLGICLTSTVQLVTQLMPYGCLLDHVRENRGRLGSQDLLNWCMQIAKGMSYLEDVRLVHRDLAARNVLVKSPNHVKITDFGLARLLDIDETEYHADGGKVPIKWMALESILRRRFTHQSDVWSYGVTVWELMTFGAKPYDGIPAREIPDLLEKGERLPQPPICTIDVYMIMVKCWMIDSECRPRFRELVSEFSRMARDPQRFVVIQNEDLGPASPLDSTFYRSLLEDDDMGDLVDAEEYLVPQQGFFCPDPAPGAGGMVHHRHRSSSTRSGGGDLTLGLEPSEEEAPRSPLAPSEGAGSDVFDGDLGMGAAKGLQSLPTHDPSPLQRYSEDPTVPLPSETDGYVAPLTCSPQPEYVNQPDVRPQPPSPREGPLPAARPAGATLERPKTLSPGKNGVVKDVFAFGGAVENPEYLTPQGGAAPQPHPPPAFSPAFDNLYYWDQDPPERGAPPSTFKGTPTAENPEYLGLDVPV
Method in brief: (§1)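 MDA-MB-453 cells in αMEM/F12 with 10% FBS were grown to 90% confluency and held serum-free for 18 h. Cells were treated 1 h with varied inhibitor concentrations, then stimulated 5 min with heregulin (10 ng/mL) and lysed in boiling Laemmli buffer. Read-out was SDS-PAGE and antiphosphotyrosine Western blot with [125I]protein A detection and laser densitometry. IC50 is the average of two experiments.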

[2] = target: T2, Epidermal growth factor receptor (Homo sapiens, UniProt P00533)
T2 sequence (P00533 whole entry): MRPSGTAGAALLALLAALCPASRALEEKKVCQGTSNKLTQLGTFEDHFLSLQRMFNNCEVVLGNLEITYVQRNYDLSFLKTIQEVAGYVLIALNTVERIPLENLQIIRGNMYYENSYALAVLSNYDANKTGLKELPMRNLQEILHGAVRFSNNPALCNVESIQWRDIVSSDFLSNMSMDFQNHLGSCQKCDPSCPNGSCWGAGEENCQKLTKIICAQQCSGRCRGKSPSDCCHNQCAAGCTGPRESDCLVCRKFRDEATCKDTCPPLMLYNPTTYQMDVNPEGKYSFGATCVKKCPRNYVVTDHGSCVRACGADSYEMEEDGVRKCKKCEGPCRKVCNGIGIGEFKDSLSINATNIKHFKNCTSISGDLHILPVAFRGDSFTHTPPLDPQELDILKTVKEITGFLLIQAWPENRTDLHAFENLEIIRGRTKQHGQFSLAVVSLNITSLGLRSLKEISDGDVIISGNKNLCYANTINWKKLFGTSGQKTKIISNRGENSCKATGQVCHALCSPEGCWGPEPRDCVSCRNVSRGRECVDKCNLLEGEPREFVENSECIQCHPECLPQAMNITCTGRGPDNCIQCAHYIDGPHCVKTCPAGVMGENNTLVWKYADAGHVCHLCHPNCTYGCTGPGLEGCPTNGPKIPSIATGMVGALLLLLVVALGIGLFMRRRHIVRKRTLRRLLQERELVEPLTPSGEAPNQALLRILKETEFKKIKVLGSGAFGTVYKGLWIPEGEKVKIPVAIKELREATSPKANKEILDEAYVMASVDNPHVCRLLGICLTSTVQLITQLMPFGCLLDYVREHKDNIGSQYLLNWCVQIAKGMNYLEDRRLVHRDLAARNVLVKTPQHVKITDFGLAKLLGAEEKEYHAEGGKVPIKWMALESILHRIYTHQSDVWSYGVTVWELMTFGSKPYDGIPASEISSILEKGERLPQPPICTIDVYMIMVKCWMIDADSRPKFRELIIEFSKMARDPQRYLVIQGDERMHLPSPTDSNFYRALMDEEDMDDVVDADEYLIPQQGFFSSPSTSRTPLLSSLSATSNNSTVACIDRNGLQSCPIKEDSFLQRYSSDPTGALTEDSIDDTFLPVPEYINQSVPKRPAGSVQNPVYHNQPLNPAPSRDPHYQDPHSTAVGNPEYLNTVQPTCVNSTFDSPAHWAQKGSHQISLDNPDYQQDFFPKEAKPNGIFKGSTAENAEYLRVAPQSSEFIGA

[3] = target: T2, Epidermal growth factor receptor; remark: listed apart in the source
[4] = target: T1, Receptor tyrosine-protein kinase erbB-2; experiment: Inhibition of heregulin-stimulated autophosphorylation of erbB2 in MDA-MB-453 cells.; assay type: cell-based; method in brief: as §1
[5] = test system: NCI-H125; experiment: In vivo activity against H125 xenograft in nude mice, weight change at 9.6 mg/kg ip dose; assay type: functional; conditions: route intraperitoneal
Method in brief: (§2)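 NCr nu/nu mice (18–22 g, 6/dose group) implanted sc in the right axilla with serially passaged H125 NSCLC fragments on day 0. Dosing ip by average cage weight as a fine suspension in 6% dimethylacetamide/94% 50 mM sodium lactate pH 4.0, started at tumor mass 100–150 mg. Read-outs were body weight change and treated-minus-control days to reach 750 mg.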

[6] = test system: NCI-H125; experiment: In vivo activity against H125 xenograft in nude mice, ratio of treated/control median tumor mass at 200 mg/kg peroral dose; assay type: functional; conditions: route oral
Method in brief: (§3)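 Nude (NCr nu/nu) mice of 18–22 g were randomized and implanted sc in the right axilla with serially passaged A431 or H125 tumor fragments on day 0. Dosing by average cage weight (6 mice/group) ip or po began at 100–150 mg tumor mass. The ip vehicle was 6% dimethylacetamide/94% 50 mM sodium lactate pH 4.0 suspension; later suspensions used 0.5% methylcellulose. T/C = median treated/control tumor mass ×100% on the last therapy day. T−C = days for tumors to reach 750 mg.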

[7] = test system: NCI-H125; experiment: Difference in days for treated (T) and control (C) H125 cell tumors to reach 750 mg at 9.6 mg/kg ip dose; assay type: functional; conditions: route intraperitoneal; method in brief: as §2
[8] = test system: A-431; experiment: In vivo activity against A431 xenograft in nude mice, ratio of treated/control median tumor mass at 212 mg/kg peroral dose; assay type: functional; conditions: dose 12 mg/kg; route intraperitoneal; in the assay text read “12 mg/kg intraperitoneal dose” for “212 mg/kg peroral dose”; method in brief: as §3
[9] = test system: NCI-H125; experiment: (§4) In vivo activity against H125 xenograft in nude mice, weight change at 200 mg/kg peroral dose; assay type: functional, organism-based; design: dose 200 mg/kg; method in brief: as §3
[10] = test system: Mus musculus; experiment: Difference in days for treated (T) and control (C) tumors to reach 750 mg at 200 mg/kg ip dose; assay type: functional; conditions: route intraperitoneal; method in brief: as §3
[11] = test system: NCI-H125; experiment: In vivo activity against H125 xenograft in nude mice, ratio of treated/control median tumor mass at 9.6 mg/kg peroral dose; assay type: functional; conditions: route intraperitoneal, in the assay text read “intraperitoneal” for “peroral”
[12] = test system: A-431; experiment: In vivo activity against A431 xenograft in nude mice, weight change at 12 mg/kg ip dose; assay type: functional; conditions: route intraperitoneal; method in brief: as §3
[13] = test system: A-431; experiment: Difference in days for treated (T) and control (C) A431 cell tumors to reach 750 mg at 12 mg/kg ip dose; assay type: functional; conditions: route intraperitoneal; method in brief: as §3
[14] = test system: A-431; experiment: In vivo activity against A431 xenograft in nude mice, ratio of treated/control median tumor mass at 200 mg/kg peroral dose; assay type: functional; conditions: route oral; method in brief: as §3
[15] = test system: A-431; experiment: (§5) In vivo activity against A431 xenograft in nude mice, weight change at 200 mg/kg peroral dose; assay type: functional; conditions: route oral; method in brief: as §3
[16] = test system: NCI-H125; experiment: as §4; assay type: functional; conditions: route oral; method in brief: as §3
[17] = test system: NCI-H125; experiment: Difference in days for treated (T) and control (C) tumors to reach 750 mg at 250 mg/kg peroral dose; assay type: functional; conditions: route oral; method in brief: as §3
[18] = test system: A-431; experiment: Difference in days for treated (T) and control (C) A431 cell tumors to reach 750 mg at 260 mg/kg peroral dose; assay type: functional; conditions: route oral; method in brief: as §3
[19] = test system: NCI-H125; experiment: Difference in days for treated (T) and control (C) H125 cell tumors to reach 750 mg at 50 mg/kg ip dose; assay type: functional; conditions: route intraperitoneal; method in brief: as §3
[20] = test system: NCI-H125; experiment: In vivo activity against H125 xenograft in nude mice, ratio of treated/control median tumor mass at 50 mg/kg ip dose; assay type: functional; conditions: route intraperitoneal; method in brief: as §3
[21] = test system: A-431; experiment: In vivo activity against A431 xenograft in nude mice, weight change at 260 mg/kg peroral dose; conditions: route oral
[22] = test system: A-431; experiment: Difference in days for treated (T) and control (C) A431 cell tumors to reach 750 mg at 75 mg/kg ip dose; assay type: functional; conditions: route intraperitoneal; method in brief: as §3
[23] = test system: NCI-H125; experiment: In vivo activity against H125 xenograft in nude mice, weight change at 50 mg/kg ip dose; assay type: functional; conditions: route intraperitoneal; method in brief: as §3
[24] = test system: NCI-H125; experiment: In vivo activity against H125 xenograft in nude mice, weight change at 250 mg/kg peroral dose; assay type: functional; conditions: route oral; method in brief: as §3
[25] = test system: NCI-H125; experiment: In vivo activity against H125 xenograft in nude mice, ratio of treated/control median tumor mass at 250 mg/kg peroral dose; assay type: functional; conditions: route oral; method in brief: as §3
[26] = test system: A-431; experiment: In vivo activity against A431 xenograft in nude mice, ratio of treated/control median tumor mass at 260 mg/kg peroral dose; conditions: route oral
[27] = test system: Mus musculus; experiment: In vivo activity against tumor xenograft in nude mice, weight change at 75 mg/kg ip dose; assay type: functional; conditions: route intraperitoneal; method in brief: as §3
[28] = test system: A-431; experiment: In vivo activity against A431 cell tumor xenograft in nude mice at 75 ip mg/kg dose; assay type: functional; method in brief: as §3
[29] = test system: Mus musculus; experiment: Difference in days for treated (T) and control (C) tumors to reach 750 mg at 200 mg/kg peroral dose; assay type: functional; conditions: route oral; method in brief: as §3
[30] = test system: A-431; experiment: Difference in days for treated (T) and control (C) A431 cell tumors to reach 750 mg at 40 mg/kg peroral dose; assay type: functional; conditions: route oral; method in brief: as §3
[31] = test system: A-431; experiment: In vivo activity against A431 xenograft in nude mice, weight change at 40 mg/kg peroral dose; assay type: functional; conditions: route oral; method in brief: as §3
[32] = test system: A-431; experiment: In vivo activity against A431 xenograft in nude mice, ratio of treated/control median tumor mass at 40 mg/kg peroral dose; assay type: functional; conditions: route oral; method in brief: as §3
[33] = test system: A-431; experiment: In vivo activity against A431 xenograft in nude mice, ratio of treated/control median tumor mass at 150 mg/kg peroral dose; assay type: functional; conditions: route oral; method in brief: as §3
[34] = test system: NCI-H125; experiment: In vivo activity against H125 xenograft in nude mice, ratio of treated/control median tumor mass at 50 mg/kg peroral dose; assay type: functional; conditions: route oral; method in brief: as §3
[35] = test system: A-431; experiment: In vivo activity against A431 xenograft in nude mice, weight change at 1150 mg/kg peroral dose; assay type: functional; conditions: dose 150 mg/kg; route oral; in the assay text read “150 mg/kg” for “1150 mg/kg”; method in brief: as §3
[36] = test system: A-431; experiment: In vivo activity against A431 xenograft in nude mice, ratio of treated/control median tumor mass at 47 mg/kg ip dose; assay type: functional; conditions: route intraperitoneal; method in brief: as §3
[37] = test system: A-431; experiment: Difference in days for treated (T) and control (C) A431 cell tumors to reach 750 mg at 47 mg/kg ip dose; assay type: functional; conditions: route intraperitoneal; method in brief: as §3
[38] = test system: A-431; experiment: In vivo activity against A431 xenograft in nude mice, weight change at 47 mg/kg ip dose; assay type: functional; conditions: route intraperitoneal; method in brief: as §3
[39] = test system: A-431; experiment: as §5; assay type: functional, organism-based; design: dose 200 mg/kg; method in brief: as §3

SMILES: C=CC(=O)Nc1ccc2ncnc(Nc3ccc(F)c(Br)c3)c2c1
- IC50 [2]: 2.7 nM
- IC50 [1]: 7.3 nM
- IC50 [3]: 0.69 nM

SMILES: C=CC(=O)Nc1cc2c(Nc3cccc(C)c3)ncnc2cn1
- IC50 [4]: 8.8 nM

SMILES: C=CC(=O)Nc1ccc2ncnc(Nc3ccc(F)c(Cl)c3)c2n1
- IC50 [1]: 12 nM

SMILES: C=CC(=O)Nc1ccc2c(Nc3cccc(Br)c3)ncnc2c1
- IC50 [1]: 73 nM
- IC50 [3]: 0.45 nM

SMILES: C=CC(=O)Nc1cc2c(Nc3cccc(Br)c3)ncnc2cn1
- Weight change [5]: -1.3 g
- T/C ([6]; 200 mg/kg): 11% and 20%
- T-C [7]: 8.7 days
- T/C [8]: 17%
- IC50 [1]: 3.9 nM
- Weight change [9]: Weight gain
- T-C [10]: 24.3 days and 16.5 days
- T/C [11]: 26%
- Weight change [12]: -2.4 g
- T-C [13]: 12 days

SMILES: C=CC(=O)Nc1ccc2ncnc(N3CCc4ccc(Br)cc43)c2c1
- IC50 [2]: 9.9 nM

SMILES: C=CC(=O)Nc1ccc2ncnc(Nc3cccc(C)c3)c2c1
- T-C [17]: 10.5 days
- T-C [18]: 28.2 days
- T-C [19]: 11.9 days
- T/C [20]: 15%
- Weight change [21]: -1.3 g
- T-C [22]: 32.3 days
- Weight change [23]: 0 g
- Weight change [24]: -0.1 g
- IC50 [1]: 22 nM
- T/C [25]: 24%
- T/C [26]: 3%
- Weight change [27]: -2.2 g
- T/C [28]: 11%

SMILES: C=CC(=O)Nc1ccc2ncnc(Nc3cccc(Br)c3)c2c1
- T/C [33]: 2%
- T/C [20]: 15%
- Weight change [23]: -1.5 g
- T/C [34]: 8%
- IC50 [1]: 5.7 nM
- Weight change [35]: -1.7 g
- T/C [36]: 2%
- T-C [37]: 29 days and 15.7 days
- Weight change [38]: -1 g

SMILES: C=CC(=O)Nc1ccc2ncnc(Nc3ccc(F)c(Br)c3)c2n1
- IC50 [2]: 18 nM
- IC50 [1]: 26 nM
- IC50 [3]: 1.2 nM

Continued, in another order:

- IC50 [1]: 8.6 nM
SMILES: C=CC(=O)Nc1ccc2ncnc(Nc3ccc(Oc4ccccc4)cc3)c2c1

- IC50 [2]: 3.3 nM
- IC50 [1]: 3 nM
- IC50 [3]: 0.77 nM
SMILES: C=CC(=O)Nc1cc2c(Nc3ccc(F)c(Cl)c3)ncnc2cn1
- T/C [6]: 27%
- T/C [14]: 12%
- Weight change [15]: -0.3 g
- Weight change [16]: -1.8 g
- T-C [10]: 18.3 days and 12.7 days

- IC50 [2]: 3.1 nM
- IC50 [1]: 4.3 nM
- IC50 [3]: 0.75 nM
SMILES: C=CC(=O)Nc1ccc2ncnc(Nc3ccc(F)c(Cl)c3)c2c1
- T-C [29]: 27.4 days
- T/C [6]: 16%
- T-C [30]: 20.8 days
- Weight change [31]: 0 g
- Weight change [16]: -0.3 g
- T/C [32]: 11%

- IC50 [2]: 2.1 nM
- IC50 [1]: 1.1 nM
- IC50 [3]: 0.72 nM
SMILES: C=CC(=O)Nc1cc2c(Nc3ccc(F)c(Br)c3)ncnc2cn1
- Weight change [39]: Weight gain
- T/C [6]: 19%
- T/C [14]: 13%
- Weight change [16]: -1.8 g
- T-C [10]: 51.1 days and 18.2 days
